The nature of assay [1]: hit retest on RPL19A-GFP reporter strain – cell-based, S. cerevisiae, flow cytometry, cherry picks, mother/daughter gates, confirmation (AID 2270;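 active = GFP response below 50% of the DMSO control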). The following applies: 3 h, at 10 µM, stronger effect = lower value, 100 = same GFP as DMSO wells.
A short description of assay [2]: yeast TOR pathway reporter LAP4-GFP change – cell-based, cherry picks, flow cytometry, mother/daughter gates, confirmation (AID 2271;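 active = GFP response above 150% of the DMSO control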;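 also: ratio of sample to DMSO plate mean so 100% equals DMSO level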). The following applies: S. cerevisiae LAP4-GFP strain, 3 h, at 10 µM, stronger effect = higher value, 100 means same as DMSO control. The method in brief: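 material = Alexa 633-stained baker's yeast GFP-fusion strain | amount = 0.2 OD600 cells | schedule = 30 °C, 3 h compound incubation, rotating | signal = GFP by flow cytometry | measure = per-gate (all, mother, daughter) GFP response vs DMSO | controls = positive rapamycin (400 ng/mL), negative DMSO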
(A flow cytometer gives signals particle by particle.)

Assay [3] in a line: TOR pathway reporter MEP2-GFP, retest of hits – S. cerevisiae, flow cytometry GFP, cherry picks, confirmation (AID 2272;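 active = GFP response above 150% of the DMSO control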;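 also: ratio of well signal to plate DMSO mean so 100% equals DMSO level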). The following applies: S. cerevisiae MEP2-GFP strain, 3 h, at 10 µM, stronger effect = higher value.
Assay [4] in a line: yeast AGP1-GFP fluorescence change, single-dose – cell-based, flow cytometry, S. cerevisiae, cherry picks, confirmation (AID 2273).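 Also: median GFP channel fluorescence over the whole cell population gate.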 The following applies: S. cerevisiae AGP1-GFP strain, 3 h, at 10 µM.
Assay [5] can be described thus: TOR pathway CIT2 reporter hit retest – S. cerevisiae, GFP fusion, cherry picks, mother/daughter gates, confirmation (AID 2274). The following applies: S. cerevisiae CIT2-GFP strain, flow cytometry, 3 h, at 10 µM, stronger effect = higher value.
Where [6] appears, read: measured here: daughter cell gate.
[7] abbreviates: measured here: mother cell gate.
[8] abbreviates: measured here: daughter cell gate response.
Where [9] appears, read: measured here: mother cell gate response.

Experimental findings from PubChem BioAssay are described below.

Active and inactive are the calls of the source.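 The calls were made as follows, unless noted: active = GFP response above 150% of the DMSO level; inconclusive = fewer than 70 events counted for a yeast strain; inactive = the rest.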

On to `Cc1cccn2c(=O)c(/C=C(\C#N)C(N)=O)c(N3CCN(Cc4ccc5c(c4)OCO5)CC3)nc12`, for which the GFP response vs DMSO in assay [1] was 101% (inactive); in assay [1] (setting [6]), 101%; in assay [1] (setting [7]) it was 102%; in assay [3] it was 101% (inactive). Besides, the GFP response relative to DMSO was 101% (inactive) in assay [2], 103% in assay [2] (setting [8]) and 101% in assay [2] (setting [9]). Also, the GFP response, % of DMSO was 100% (inactive) in assay [4], 110% (inactive) in assay [5], 110% in assay [5] (setting [6]) and 112% in assay [5] (setting [7]).
As for `CC(Oc1ccc(Cl)cc1)C(=O)NNC(=S)NC(=O)c1ccco1` (stereo not drawn), the GFP response vs DMSO is 99.6% (inactive) in assay [1], 97.1% in assay [1] (setting [6]), 97.2% in assay [1] (setting [7]) and 128% (inactive) in assay [3]. Further, the GFP response relative to DMSO is 227% (active) in assay [2], 112% in assay [2] (setting [8]) and 205% in assay [2] (setting [9]). Further, the GFP response, % of DMSO in assay [4] is 115% (inactive); in assay [5] it was 106% (inactive); in assay [5] (setting [6]), 88.4%; in assay [5] (setting [7]) it was 93.2%.
In the case of `CCCc1[nH]nc2c1C(c1ccc(OC)c(Cn3nc(C)c(Br)c3C)c1)C(C#N)=C(N)O2` (stereo not drawn), the GFP response vs DMSO in assay [1] is 95% (inactive); in assay [1] (setting [6]), 94.2%; in assay [1] (setting [7]), 96.2%; in assay [3] it was 99.5% (inactive). The GFP response relative to DMSO is 97.7% (inactive) in assay [2], 97.9% in assay [2] (setting [8]) and 98.5% in assay [2] (setting [9]). Also, the GFP response, % of DMSO is 99.3% (inactive) in assay [4], 97.8% (inactive) in assay [5], 98.3% in assay [5] (setting [6]) and 95.6% in assay [5] (setting [7]).
`CCC(C(=O)O)n1nc(-c2ccccc2)c2cc(Cl)ccc21` (stereo not drawn): the GFP response vs DMSO in assay [1] was 98.7% (inactive); in assay [1] (setting [6]), 98.4%; in assay [1] (setting [7]) it was 98.2%; in assay [3], 99.3% (inactive). Further, the GFP response relative to DMSO was 98.9% (inactive) in assay [2], 96% in assay [2] (setting [8]) and 99.5% in assay [2] (setting [9]). Besides, the GFP response, % of DMSO in assay [4] was 102% (inactive); in assay [5], 101% (inactive); in assay [5] (setting [6]), 99.3%; in assay [5] (setting [7]), 102%.
Regarding `O=C1Nc2ccccc2/C1=C\C(=O)c1ccccc1`, the GFP response vs DMSO in assay [1] is 99% (inactive); in assay [1] (setting [6]) it was 96.4%; in assay [1] (setting [7]), 91.9%; in assay [3] it was 128% (inactive). The GFP response relative to DMSO was 228% (active) in assay [2], 180% in assay [2] (setting [8]) and 236% in assay [2] (setting [9]). The GFP response, % of DMSO in assay [4] is 103% (inactive); in assay [5] it was 109% (inactive); in assay [5] (setting [6]) it was 110%; in assay [5] (setting [7]), 104%.
Turning to `CCOC(=O)N/C(N)=N/c1nc2ccccc2s1`, the GFP response vs DMSO in assay [1] was 85.9% (inactive); in assay [1] (setting [6]), 82.1%; in assay [1] (setting [7]), 86.6%; in assay [3] it was 102% (inactive). In addition, the GFP response relative to DMSO was 120% (inactive) in assay [2], 113% in assay [2] (setting [8]) and 126% in assay [2] (setting [9]). The GFP response, % of DMSO in assay [4] was 95% (inactive); in assay [5] it was 92.6% (inactive); in assay [5] (setting [6]), 86.7%; in assay [5] (setting [7]), 93.4%.
As for `NC(=O)CSCc1c(Cl)cccc1Cl`, the GFP response vs DMSO in assay [1] is 101% (inactive); in assay [1] (setting [6]), 100%; in assay [1] (setting [7]), 101%; in assay [3], 109% (inactive). Further, the GFP response relative to DMSO was 105% (inactive) in assay [2], 103% in assay [2] (setting [8]) and 108% in assay [2] (setting [9]). For the same molecule, the GFP response, % of DMSO was 97.2% (inactive) in assay [4], 93.9% (inactive) in assay [5], 94.8% in assay [5] (setting [6]) and 92.3% in assay [5] (setting [7]).
Consider `O=C1C(CSCc2ccccc2)NC(=S)N1c1ccccc1` (stereo not drawn), for which the GFP response vs DMSO was 102% (inactive) in assay [1], 102% in assay [1] (setting [6]), 101% in assay [1] (setting [7]) and 98.8% (inactive) in assay [3]. For the same molecule, the GFP response relative to DMSO in assay [2] was 122% (inactive); in assay [2] (setting [8]) it was 120%; in assay [2] (setting [9]) it was 128%. The GFP response, % of DMSO in assay [4] is 98.1% (inactive); in assay [5], 99.7% (inactive); in assay [5] (setting [6]) it was 102%; in assay [5] (setting [7]), 94.7%.
Take `O=C1c2ccsc2SCCN1Cc1ccc(Cl)cc1`: the GFP response vs DMSO in assay [1] was 93.6% (inactive); in assay [1] (setting [6]), 86%; in assay [1] (setting [7]), 97%; in assay [3] it was 91.3% (inactive). Further, the figures for the GFP response relative to DMSO in assay [2], in assay [2] (setting [8]) and in assay [2] (setting [9]) were 135% (inactive), 128% and 144%, respectively. Further, the GFP response, % of DMSO in assay [4] was 93.9% (inactive); in assay [5], 82.2% (inactive); in assay [5] (setting [6]) it was 80.1%; in assay [5] (setting [7]) it was 82.6%.
On to `COc1ccc(NC(=S)N2CCC(c3ccccc3)C2)cc1` (stereo not drawn), for which the GFP response vs DMSO in assay [1] is 103% (inactive); in assay [1] (setting [6]) it was 98.8%; in assay [1] (setting [7]), 98%; in assay [3], 101% (inactive). In addition, the GFP response relative to DMSO in assay [2] is 97% (inactive); in assay [2] (setting [8]), 95.9%; in assay [2] (setting [9]), 97.3%. For the same molecule, the GFP response, % of DMSO in assay [4] is 98.6% (inactive); in assay [5], 97.3% (inactive); in assay [5] (setting [6]), 93.8%; in assay [5] (setting [7]) it was 94.4%.
With `Cc1c(O)ccc(C(=O)CN2CCN(c3ccc(F)cc3)CC2)c1O`, the GFP response vs DMSO in assay [1] is 98% (inactive); in assay [1] (setting [6]), 97.3%; in assay [1] (setting [7]) it was 96.7%; in assay [3] it was 106% (inactive). Also, the GFP response relative to DMSO was 101% (inactive) in assay [2], 99% in assay [2] (setting [8]) and 101% in assay [2] (setting [9]). Moreover, the GFP response, % of DMSO in assay [4] was 101% (inactive); in assay [5], 101% (inactive); in assay [5] (setting [6]), 99.3%; in assay [5] (setting [7]), 102%.
`COc1cc(/C=C2\C(=O)N(CCC#N)N=C2C)c(Br)cc1OC(C)C`: the GFP response vs DMSO in assay [1] is 105% (inactive); in assay [1] (setting [6]) it was 103%; in assay [1] (setting [7]) it was 102%; in assay [3], 107% (inactive). The GFP response relative to DMSO is 165% (active) in assay [2], 145% in assay [2] (setting [8]) and 168% in assay [2] (setting [9]). Further, the GFP response, % of DMSO in assay [4] is 100% (inactive); in assay [5] it was 93.9% (inactive); in assay [5] (setting [6]), 94.8%; in assay [5] (setting [7]) it was 90.2%.
`Cc1ccc(/C(C#N)=C\c2ccc(N3CCOCC3)o2)cc1`: the GFP response vs DMSO is 97.8% (inactive) in assay [1], 97.1% in assay [1] (setting [6]), 98% in assay [1] (setting [7]) and 109% (inactive) in assay [3]. Besides, the values for the GFP response relative to DMSO in assay [2], in assay [2] (setting [8]) and in assay [2] (setting [9]) were 102% (inactive), 104% and 103%, respectively. Also, the GFP response, % of DMSO in assay [4] is 99.4% (inactive); in assay [5], 98.8% (inactive); in assay [5] (setting [6]) it was 99.2%; in assay [5] (setting [7]), 99.3%.
